System: Fibroblast
Assay: Multiplex assay against human fibroblast
Assay type: toxicity, cell-based
Outline: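 Cells were classed with CellPathfinder machine-learning gating, first as Hoechst high-intensity objects or normal cells, then (normal cells) as healthy, pyknosed or fragmented nuclei, and finally (pyknosed cells) as mitotic or apoptotic. Staining of live cells at seeding used Hoechst33342, BioTracker Green Microtubule Cytoskeleton Dye, MitoTracker Red and Annexin V Alexa Fluor 680, with imaging on a CQ1 microscope at 37°C and 5% CO2 after compound addition. Tubulin, mitochondrial-mass and membrane-permeability phenotypes are per cents of healthy-nucleus cells.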

[1] = 12 h, 1 µM, compound concentration 1 uM, replicate 1
[2] = 12 h, 1 µM, compound concentration 1 uM, replicate 2
[3] = 12 h, 10 µM, compound concentration 10 uM, replicate 1
[4] = 12 h, 10 µM, compound concentration 10 uM, replicate 2
[5] = 24 h, 1 µM, compound concentration 1 uM, replicate 1
[6] = 24 h, 1 µM, compound concentration 1 uM, replicate 2
[7] = 24 h, 10 µM, compound concentration 10 uM, replicate 1
[8] = 24 h, 10 µM, compound concentration 10 uM, replicate 2
[9] = 48 h, 1 µM, compound concentration 1 uM, replicate 1
[10] = 48 h, 1 µM, compound concentration 1 uM, replicate 2
[11] = 48 h, 10 µM, compound concentration 10 uM, replicate 1
[12] = 48 h, 10 µM, compound concentration 10 uM, replicate 2

OC1(c2ccc(Cl)cc2)CCN(Cc2c[nH]c3ccccc23)CC1
Population Apoptotic (%) [1]: 58% | Population Fragmented Nuclei (%) [1]: 26% | Population Healthy Nuclei (%) [1]: 41% | Population Hoechst High Intensity Objects (%) [1]: 11% | Population Membrane Permeable-Phenotype (%) [1]: 22% | Population Mitochondria Different-Phenotype (%) [1]: 6% | Population Mitotic Cells (%) [1]: 41% | Population Normal (%) [1]: 88% | Population Pyknosed Nuclei (%) [1]: 32% | Population Tubulin-Different-Phenotype (%) [1]: 33% | Total Cell Count [1]: 169 | Population Apoptotic (%) [2]: 0% | Population Fragmented Nuclei (%) [2]: 13% | Population Healthy Nuclei (%) [2]: 77% | Population Hoechst High Intensity Objects (%) [2]: 10% | Population Membrane Permeable-Phenotype (%) [2]: 3% | Population Mitochondria Different-Phenotype (%) [2]: 13% | Population Mitotic Cells (%) [2]: 100% | Population Normal (%) [2]: 89% | Population Pyknosed Nuclei (%) [2]: 9% | Population Tubulin-Different-Phenotype (%) [2]: 9% | Total Cell Count [2]: 78 | Population Apoptotic (%) [3]: 63% | Population Fragmented Nuclei (%) [3]: 37% | Population Healthy Nuclei (%) [3]: 38% | Population Hoechst High Intensity Objects (%) [3]: 30% | Population Membrane Permeable-Phenotype (%) [3]: 13% | Population Mitochondria Different-Phenotype (%) [3]: 34% | Population Mitotic Cells (%) [3]: 36% | Population Normal (%) [3]: 69% | Population Pyknosed Nuclei (%) [3]: 23% | Population Tubulin-Different-Phenotype (%) [3]: 90% | Total Cell Count [3]: 246 | Population Apoptotic (%) [4]: 42% | Population Fragmented Nuclei (%) [4]: 13% | Population Hoechst High Intensity Objects (%) [4]: 3% | Population Membrane Permeable-Phenotype (%) [4]: 4% | Population Mitochondria Different-Phenotype (%) [4]: 95% | Population Mitotic Cells (%) [4]: 57% | Population Normal (%) [4]: 96% | Population Pyknosed Nuclei (%) [4]: 47% | Population Tubulin-Different-Phenotype (%) [4]: 60% | Total Cell Count [4]: 74 | Population Apoptotic (%) [5]: 52% | Population Fragmented Nuclei (%) [5]: 29% | Population Healthy Nuclei (%) [5]: 47% | Population Hoechst High Intensity Objects (%) [5]: 14% | Population Membrane Permeable-Phenotype (%) [5]: 25% | Population Mitochondria Different-Phenotype (%) [5]: 10% | Population Mitotic Cells (%) [5]: 47% | Population Normal (%) [5]: 85% | Population Pyknosed Nuclei (%) [5]: 22% | Population Tubulin-Different-Phenotype (%) [5]: 42% | Total Cell Count [5]: 174 | Population Apoptotic (%) [6]: 20% | Population Fragmented Nuclei (%) [6]: 5% | Population Healthy Nuclei (%) [6]: 88% | Population Hoechst High Intensity Objects (%) [6]: 8% | Population Membrane Permeable-Phenotype (%) [6]: 4% | Population Mitochondria Different-Phenotype (%) [6]: 13% | Population Mitotic Cells (%) [6]: 80% | Population Normal (%) [6]: 91% | Population Pyknosed Nuclei (%) [6]: 6% | Population Tubulin-Different-Phenotype (%) [6]: 8% | Total Cell Count [6]: 77 | Population Apoptotic (%) [7]: 64% | Population Fragmented Nuclei (%) [7]: 24% | Population Healthy Nuclei (%) [7]: 50% | Population Hoechst High Intensity Objects (%) [7]: 43% | Population Membrane Permeable-Phenotype (%) [7]: 20% | Population Mitochondria Different-Phenotype (%) [7]: 51% | Population Mitotic Cells (%) [7]: 35% | Population Normal (%) [7]: 56% | Population Pyknosed Nuclei (%) [7]: 24% | Population Tubulin-Different-Phenotype (%) [7]: 75% | Total Cell Count [7]: 224 | Population Apoptotic (%) [8]: 66% | Population Fragmented Nuclei (%) [8]: 21% | Population Healthy Nuclei (%) [8]: 27% | Population Hoechst High Intensity Objects (%) [8]: 5% | Population Membrane Permeable-Phenotype (%) [8]: 5% | Population Mitochondria Different-Phenotype (%) [8]: 94% | Population Mitotic Cells (%) [8]: 33% | Population Normal (%) [8]: 94% | Population Pyknosed Nuclei (%) [8]: 51% | Population Tubulin-Different-Phenotype (%) [8]: 52% | Total Cell Count [8]: 85 | Population Apoptotic (%) [9]: 82% | Population Fragmented Nuclei (%) [9]: 33% | Population Healthy Nuclei (%) [9]: 26% | Population Hoechst High Intensity Objects (%) [9]: 0% | Population Membrane Permeable-Phenotype (%) [9]: 54% | Population Mitochondria Different-Phenotype (%) [9]: 0% | Population Mitotic Cells (%) [9]: 17% | Population Normal (%) [9]: 100% | Population Pyknosed Nuclei (%) [9]: 40% | Population Tubulin-Different-Phenotype (%) [9]: 90% | Total Cell Count [9]: 42 | Population Apoptotic (%) [10]: 50% | Population Fragmented Nuclei (%) [10]: 43% | Population Healthy Nuclei (%) [10]: 54% | Population Hoechst High Intensity Objects (%) [10]: 14% | Population Membrane Permeable-Phenotype (%) [10]: 5% | Population Mitochondria Different-Phenotype (%) [10]: 1% | Population Mitotic Cells (%) [10]: 50% | Population Normal (%) [10]: 85% | Population Pyknosed Nuclei (%) [10]: 1% | Population Tubulin-Different-Phenotype (%) [10]: 46% | Total Cell Count [10]: 119 | Population Fragmented Nuclei (%) [11]: 36% | Population Healthy Nuclei (%) [11]: 26% | Population Hoechst High Intensity Objects (%) [11]: 40% | Population Membrane Permeable-Phenotype (%) [11]: 16% | Population Mitochondria Different-Phenotype (%) [11]: 56% | Population Normal (%) [11]: 59% | Population Pyknosed Nuclei (%) [11]: 37% | Population Tubulin-Different-Phenotype (%) [11]: 70% | Total Cell Count [11]: 191 | Population Apoptotic (%) [12]: 90% | Population Fragmented Nuclei (%) [12]: 39% | Population Healthy Nuclei (%) [12]: 24% | Population Hoechst High Intensity Objects (%) [12]: 30% | Population Membrane Permeable-Phenotype (%) [12]: 17% | Population Mitochondria Different-Phenotype (%) [12]: 47% | Population Mitotic Cells (%) [12]: 9% | Population Normal (%) [12]: 69% | Population Pyknosed Nuclei (%) [12]: 35% | Population Tubulin-Different-Phenotype (%) [12]: 52% | Total Cell Count [12]: 133

Reference: ChEMBL document CHEMBL4689842, “EUbOPEN Chemogenomics Library wave 1” (2021)
